# Laboratory results published in ChEMBL document CHEMBL4689842, “EUbOPEN Chemogenomics Library wave 1” (2021).
# System: Fibroblast
# Experiment: Multiplex assay against human fibroblast
# Format: toxicity, cell-based
# Summary of the method: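 Cells stained live at seeding with Hoechst33342, BioTracker Green Microtubule Cytoskeleton Dye, MitoTracker Red and Annexin V Alexa Fluor 680 were imaged on a CQ1 microscope at 37°C and 5% CO2 after compound addition. Their classification by CellPathfinder machine-learning gating ran from Hoechst high-intensity objects versus normal cells, to healthy, pyknosed or fragmented nuclei among normal cells, to mitotic or apoptotic among pyknosed cells. Tubulin, mitochondrial-mass and membrane-permeability phenotypes are per cents of healthy-nucleus cells.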
# [1] = 12 h, 1 µM, compound concentration 1 uM, replicate 1
# [2] = 12 h, 1 µM, compound concentration 1 uM, replicate 2
# [3] = 12 h, 10 µM, compound concentration 10 uM, replicate 1
# [4] = 12 h, 10 µM, compound concentration 10 uM, replicate 2
# [5] = 24 h, 1 µM, compound concentration 1 uM, replicate 1
# [6] = 24 h, 1 µM, compound concentration 1 uM, replicate 2
# [7] = 24 h, 10 µM, compound concentration 10 uM, replicate 1
# [8] = 24 h, 10 µM, compound concentration 10 uM, replicate 2
# [9] = 48 h, 1 µM, compound concentration 1 uM, replicate 1
# [10] = 48 h, 1 µM, compound concentration 1 uM, replicate 2
# [11] = 48 h, 10 µM, compound concentration 10 uM, replicate 1
# [12] = 48 h, 10 µM, compound concentration 10 uM, replicate 2
compound,measurement,setting,value
CCn1c(=O)c(-c2ccc(-c3cncs3)cc2Cl)cc2cnc(Nc3ccc(N4CCN(C)CC4)cc3)nc21,Population Apoptotic (%),[1],53%
same,Population Fragmented Nuclei (%),[1],26%
same,Population Healthy Nuclei (%),[1],37%
same,Population Hoechst High Intensity Objects (%),[1],17%
same,Population Membrane Permeable-Phenotype (%),[1],15%
same,Population Mitochondria Different-Phenotype (%),[1],0%
same,Population Mitotic Cells (%),[1],46%
same,Population Normal (%),[1],82%
same,Population Pyknosed Nuclei (%),[1],35%
same,Population Tubulin-Different-Phenotype (%),[1],36%
same,Total Cell Count,[1],108
same,Population Apoptotic (%),[2],75%
same,Population Fragmented Nuclei (%),[2],9%
same,Population Healthy Nuclei (%),[2],78%
same,Population Hoechst High Intensity Objects (%),[2],7%
same,Population Membrane Permeable-Phenotype (%),[2],3%
same,Population Mitochondria Different-Phenotype (%),[2],17%
same,Population Mitotic Cells (%),[2],25%
same,Population Normal (%),[2],92%
same,Population Pyknosed Nuclei (%),[2],11%
same,Population Tubulin-Different-Phenotype (%),[2],19%
same,Total Cell Count,[2],76
same,Population Apoptotic (%),[3],58%
same,Population Fragmented Nuclei (%),[3],45%
same,Population Healthy Nuclei (%),[3],9%
same,Population Hoechst High Intensity Objects (%),[3],46%
same,Population Membrane Permeable-Phenotype (%),[3],41%
same,Population Mitochondria Different-Phenotype (%),[3],8%
same,Population Mitotic Cells (%),[3],41%
same,Population Normal (%),[3],53%
same,Population Pyknosed Nuclei (%),[3],44%
same,Population Tubulin-Different-Phenotype (%),[3],50%
same,Total Cell Count,[3],230
same,Population Apoptotic (%),[4],11%
same,Population Fragmented Nuclei (%),[4],8%
same,Population Healthy Nuclei (%),[4],79%
same,Population Hoechst High Intensity Objects (%),[4],4%
same,Population Membrane Permeable-Phenotype (%),[4],5%
same,Population Mitochondria Different-Phenotype (%),[4],29%
same,Population Mitotic Cells (%),[4],88%
same,Population Normal (%),[4],96%
same,Population Pyknosed Nuclei (%),[4],12%
same,Population Tubulin-Different-Phenotype (%),[4],15%
same,Total Cell Count,[4],77
same,Population Apoptotic (%),[5],58%
same,Population Fragmented Nuclei (%),[5],26%
same,Population Healthy Nuclei (%),[5],47%
same,Population Hoechst High Intensity Objects (%),[5],16%
same,Population Membrane Permeable-Phenotype (%),[5],31%
same,Population Mitochondria Different-Phenotype (%),[5],0%
same,Population Mitotic Cells (%),[5],41%
same,Population Normal (%),[5],83%
same,Population Pyknosed Nuclei (%),[5],25%
same,Population Tubulin-Different-Phenotype (%),[5],40%
same,Total Cell Count,[5],111
same,Population Apoptotic (%),[6],46%
same,Population Fragmented Nuclei (%),[6],15%
same,Population Healthy Nuclei (%),[6],68%
same,Population Hoechst High Intensity Objects (%),[6],4%
same,Population Membrane Permeable-Phenotype (%),[6],1%
same,Population Mitochondria Different-Phenotype (%),[6],5%
same,Population Mitotic Cells (%),[6],53%
same,Population Normal (%),[6],95%
same,Population Pyknosed Nuclei (%),[6],16%
same,Population Tubulin-Different-Phenotype (%),[6],20%
same,Total Cell Count,[6],74
same,Population Apoptotic (%),[7],85%
same,Population Fragmented Nuclei (%),[7],44%
same,Population Healthy Nuclei (%),[7],6%
same,Population Hoechst High Intensity Objects (%),[7],53%
same,Population Membrane Permeable-Phenotype (%),[7],22%
same,Population Mitochondria Different-Phenotype (%),[7],0%
same,Population Mitotic Cells (%),[7],15%
same,Population Normal (%),[7],46%
same,Population Pyknosed Nuclei (%),[7],48%
same,Population Tubulin-Different-Phenotype (%),[7],27%
same,Total Cell Count,[7],615
same,Population Apoptotic (%),[8],27%
same,Population Fragmented Nuclei (%),[8],14%
same,Population Healthy Nuclei (%),[8],71%
same,Population Hoechst High Intensity Objects (%),[8],3%
same,Population Membrane Permeable-Phenotype (%),[8],7%
same,Population Mitochondria Different-Phenotype (%),[8],23%
same,Population Mitotic Cells (%),[8],72%
same,Population Normal (%),[8],96%
same,Population Pyknosed Nuclei (%),[8],14%
same,Population Tubulin-Different-Phenotype (%),[8],8%
same,Total Cell Count,[8],83
same,Population Apoptotic (%),[9],52%
same,Population Fragmented Nuclei (%),[9],36%
same,Population Healthy Nuclei (%),[9],39%
same,Population Hoechst High Intensity Objects (%),[9],10%
same,Population Membrane Permeable-Phenotype (%),[9],35%
same,Population Mitochondria Different-Phenotype (%),[9],2%
same,Population Mitotic Cells (%),[9],47%
same,Population Normal (%),[9],89%
same,Population Pyknosed Nuclei (%),[9],24%
same,Population Tubulin-Different-Phenotype (%),[9],32%
same,Total Cell Count,[9],105
same,Population Apoptotic (%),[10],0%
same,Population Fragmented Nuclei (%),[10],24%
same,Population Healthy Nuclei (%),[10],75%
same,Population Membrane Permeable-Phenotype (%),[10],5%
same,Population Mitochondria Different-Phenotype (%),[10],6%
same,Population Mitotic Cells (%),[10],0%
same,Population Pyknosed Nuclei (%),[10],0%
same,Population Tubulin-Different-Phenotype (%),[10],20%
same,Total Cell Count,[10],88
same,Population Apoptotic (%),[11],92%
same,Population Fragmented Nuclei (%),[11],44%
same,Population Healthy Nuclei (%),[11],5%
same,Population Hoechst High Intensity Objects (%),[11],59%
same,Population Membrane Permeable-Phenotype (%),[11],24%
same,Population Mitochondria Different-Phenotype (%),[11],0%
same,Population Mitotic Cells (%),[11],7%
same,Population Normal (%),[11],40%
same,Population Pyknosed Nuclei (%),[11],50%
same,Population Tubulin-Different-Phenotype (%),[11],10%
same,Total Cell Count,[11],1270
same,Population Apoptotic (%),[12],100%
same,Population Fragmented Nuclei (%),[12],43%
same,Population Healthy Nuclei (%),[12],55%
same,Population Hoechst High Intensity Objects (%),[12],11%
same,Population Membrane Permeable-Phenotype (%),[12],10%
same,Population Mitochondria Different-Phenotype (%),[12],4%
same,Population Mitotic Cells (%),[12],0%
same,Population Normal (%),[12],88%
same,Population Pyknosed Nuclei (%),[12],0%
same,Population Tubulin-Different-Phenotype (%),[12],52%
same,Total Cell Count,[12],139
NC(=O)c1cccc(-c2cc(Nc3ccc(OC(F)(F)F)cc3)ncn2)c1,Population Apoptotic (%),[1],80%
same,Population Fragmented Nuclei (%),[1],30%
same,Population Healthy Nuclei (%),[1],53%
same,Population Hoechst High Intensity Objects (%),[1],10%
same,Population Membrane Permeable-Phenotype (%),[1],5%
same,Population Mitochondria Different-Phenotype (%),[1],6%
same,Population Mitotic Cells (%),[1],20%
same,Population Normal (%),[1],89%
same,Population Pyknosed Nuclei (%),[1],16%
same,Population Tubulin-Different-Phenotype (%),[1],5%
same,Total Cell Count,[1],205
same,Population Apoptotic (%),[2],20%
same,Population Fragmented Nuclei (%),[2],42%
same,Population Healthy Nuclei (%),[2],48%
same,Population Hoechst High Intensity Objects (%),[2],39%
same,Population Membrane Permeable-Phenotype (%),[2],11%
same,Population Mitochondria Different-Phenotype (%),[2],23%
same,Population Mitotic Cells (%),[2],80%
same,Population Normal (%),[2],60%
same,Population Pyknosed Nuclei (%),[2],9%
same,Population Tubulin-Different-Phenotype (%),[2],3%
same,Total Cell Count,[2],89
same,Population Apoptotic (%),[3],69%
same,Population Fragmented Nuclei (%),[3],20%
same,Population Healthy Nuclei (%),[3],61%
same,Population Hoechst High Intensity Objects (%),[3],7%
same,Population Membrane Permeable-Phenotype (%),[3],7%
same,Population Mitochondria Different-Phenotype (%),[3],3%
same,Population Mitotic Cells (%),[3],30%
same,Population Normal (%),[3],92%
same,Population Pyknosed Nuclei (%),[3],18%
same,Population Tubulin-Different-Phenotype (%),[3],6%
same,Total Cell Count,[3],231
same,Population Apoptotic (%),[4],60%
same,Population Fragmented Nuclei (%),[4],50%
same,Population Healthy Nuclei (%),[4],23%
same,Population Hoechst High Intensity Objects (%),[4],39%
same,Population Membrane Permeable-Phenotype (%),[4],0%
same,Population Mitochondria Different-Phenotype (%),[4],44%
same,Population Mitotic Cells (%),[4],40%
same,Population Normal (%),[4],60%
same,Population Pyknosed Nuclei (%),[4],26%
same,Population Tubulin-Different-Phenotype (%),[4],33%
same,Total Cell Count,[4],63
same,Population Apoptotic (%),[5],60%
same,Population Fragmented Nuclei (%),[5],26%
same,Population Healthy Nuclei (%),[5],59%
same,Population Hoechst High Intensity Objects (%),[5],12%
same,Population Membrane Permeable-Phenotype (%),[5],6%
same,Population Mitochondria Different-Phenotype (%),[5],7%
same,Population Mitotic Cells (%),[5],39%
same,Population Normal (%),[5],87%
same,Population Pyknosed Nuclei (%),[5],13%
same,Population Tubulin-Different-Phenotype (%),[5],11%
same,Total Cell Count,[5],194
same,Population Apoptotic (%),[6],50%
same,Population Fragmented Nuclei (%),[6],46%
same,Population Healthy Nuclei (%),[6],46%
same,Population Hoechst High Intensity Objects (%),[6],26%
same,Population Membrane Permeable-Phenotype (%),[6],12%
same,Population Mitochondria Different-Phenotype (%),[6],16%
same,Population Mitotic Cells (%),[6],50%
same,Population Normal (%),[6],73%
same,Population Pyknosed Nuclei (%),[6],6%
same,Population Tubulin-Different-Phenotype (%),[6],12%
same,Total Cell Count,[6],90
same,Population Apoptotic (%),[7],55%
same,Population Fragmented Nuclei (%),[7],26%
same,Population Healthy Nuclei (%),[7],53%
same,Population Hoechst High Intensity Objects (%),[7],5%
same,Population Membrane Permeable-Phenotype (%),[7],5%
same,Population Mitochondria Different-Phenotype (%),[7],5%
same,Population Mitotic Cells (%),[7],44%
same,Population Normal (%),[7],94%
same,Population Pyknosed Nuclei (%),[7],19%
same,Population Tubulin-Different-Phenotype (%),[7],11%
same,Total Cell Count,[7],237
same,Population Apoptotic (%),[8],40%
same,Population Fragmented Nuclei (%),[8],50%
same,Population Healthy Nuclei (%),[8],39%
same,Population Hoechst High Intensity Objects (%),[8],31%
same,Population Membrane Permeable-Phenotype (%),[8],21%
same,Population Mitochondria Different-Phenotype (%),[8],31%
same,Population Mitotic Cells (%),[8],60%
same,Population Normal (%),[8],68%
same,Population Pyknosed Nuclei (%),[8],10%
same,Population Tubulin-Different-Phenotype (%),[8],57%
same,Total Cell Count,[8],70
